# Test results reported in publication PMC4847003 (International Journal for Parasitology: Drugs and Drug …, 2015).
# Counter-ions that a name gives are not always drawn. Like-named read-outs stand apart in the source and are kept apart here.
# Key:
# HEK293 cells = experiment: HEK293 viability assay; type: cell-based, human; settings: for IC50: read-out: IC50 HEK293 (μM ± SD); for Selectivity (SI) of T. cruzi amastigotes to HEK293 cells: based on solid samples
# T. cruzi trypomastigotes = experiment: Trypomastigote viability assay; type: cell-based, Trypanosoma cruzi Tulahuen strain; settings: for activity against the trypomastigote: Malaria Box retest; for IC50: read-out: IC50 T. cruzi Trypomastigote (μM ± SD)
# 3T3 host cells = experiment: Host cell number in the same well of the amastigote image-based assay; parameters: species or system mouse; settings: for SI (3T3): 3T3 IC50 or highest dose tested / amastigote IC50
# [1] = system: Trypanosoma cruzi amastigotes; experiment: Image-based T. cruzi amastigote assay in 3T3 fibroblasts, 48 h compound exposure; type: cell-based, Trypanosoma cruzi Tulahuen strain; settings: Fibroblast
# [2] = Host cell number in the same well of the amastigote image-based assay; parameters: species or system mouse; settings: mouse, 3T3 host cells infected with T. cruzi
# T. cruzi amastigotes = experiment: Residual amastigotes following compound treatment, 48 and 72 h image-based assay; type: cell-based, Trypanosoma cruzi Tulahuen strain; settings: for Emax at 18 µM / IC50: Trypanosoma cruzi; for Emax at 18 µM: read-out: % of infections removed at Emax concentration; for IC50: read-out: IC50 value against T. cruzi amastigotes
# Method in brief: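 3T3 fibroblasts seeded at 1 × 10³ cells/well in collagen-coated 384-well plates, then infected with T. cruzi trypomastigotes. Free parasites were washed off with PBS after 24 h. Test compound was given as a dose series, pre-diluted 1:21 in water, for 48 or 72 h. Cells were fixed in 4% paraformaldehyde and stained with Hoechst in 0.1% Triton X-100. Residual intracellular spots at the Emax concentration were scored, including by eye.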
# Y strain infection = settings: ref Moraes et al., 2014, cited from earlier work
# [3] = system: Tulahuen strain parasites in U2OS cells; settings: 96 h treatment, high concentrations; ref Moraes et al., 2014; cited from earlier work
# 3T3 cells = experiment: Activity against sub-confluent 3T3 cells; type: cell-based, mouse; settings: at 73 μM, seeding density of 1000 cells per well
# Method in brief: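 3T3 cells seeded at 1000 to 62 cells/well in collagen-coated 384-well plates and grown 48 h. Wells were washed twice and refilled with growth medium. A test-compound dose series was added in duplicate per density, with 30 μM puromycin (positive) and 0.37% DMSO (negative) controls. After a further 48 h, 70 μM final resazurin was added. […] Averaged over duplicate experiments.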
# [4] = solid sample, 48 h, 2 independent experiments
# [5] = read-out: 3T3 % activity highest dose, at 9.2 μM, DMSO sample
# [6] = read-out: IC50 value against T. cruzi amastigotes, Malaria Box primary screening
# [7] = read-out: T. cruzi amastigote IC50 (μM ± SD), Malaria Box sample stored in 100% DMSO, two independent experiments
# [8] = Trypanosoma cruzi, read-out: T. cruzi Trypomastigote % activity at highest dose
compound,measurement,setting,value
O=C(Nc1nc(-c2ccccn2)cs1)c1ccccc1Br [MMV665909],IC50,HEK293 cells; [4],1.97 ± 0.65 µM
same,activity against the trypomastigote,T. cruzi trypomastigotes,active against the trypomastigote life cycle form
same,IC50,T. cruzi trypomastigotes; Malaria Box DMSO sample,1.08 ± 0.01 µM
same,IC50,T. cruzi trypomastigotes; Malaria Box solid sample,1.05 ± 0.13 µM
same,cytotoxicity,3T3 host cells; [5],35%
same,cytotoxicity,"3T3 host cells; read-out: 3T3 % activity highest dose, at 73.3 μM, solid sample",44%
"CC1CS(=O)(=O)CCN1/N=C/c1ccc([N+](=O)[O-])o1 (stereo not drawn) [Nifurtimox, nifurtimox]",Selectivity (SI) of T. cruzi amastigotes to HEK293 cells,HEK293 cells,> 251.1
same,IC50,[1]; [6],0.764 µM
same,IC50,[1]; [7],0.59 ± 0.1 µM
same,"cytotoxicity at 48 h, 153.1 µM",[2],32%
same,SI (3T3),3T3 host cells; based on solid samples,> 231.8
same,SI (3T3),3T3 host cells; solid sample,>157.41
same,activity against host cells,3T3 host cells; Malaria Box primary screening,no corresponding activity against host cells
"CN(C)c1ccc(Nc2c3ccccc3nc3ccccc23)cc1 [STL088556, N′-(acridin-9-yl)-N,N-dimethylbenzene-1,4-diamine]",activity at 79.4 µM,"HEK293 cells; Homo sapiens, HEK293, read-out: HEK293 % activity at highest dose",115%
same,inhibition at 10.9 µM,T. cruzi trypomastigotes; [8],65%
same,activity at 73 µM,[1]; read-out: T. cruzi amastigote % activity,62%
same,IC50,[1]; [7],2.37 ± 1.51 µM
same,"cytotoxicity at 48 h, 9.2 µM",[2],30%
same,"cytotoxicity at 48 h, 73.3 µM",[2],62%
O=C(NC(c1ccccc1)c1ccc2cccnc2c1O)c1ccccc1 (stereo not drawn) [MMV666080],activity / cytotoxicity against HEK293 cells,HEK293 cells,active against HEK293 cells
same,IC50,HEK293 cells; [4],2.88 ± 0.9 µM
same,activity against the trypomastigote,T. cruzi trypomastigotes,active against the trypomastigote life cycle form
same,IC50,T. cruzi trypomastigotes; Malaria Box DMSO sample,0.9 ± 0.06 µM
same,IC50,T. cruzi trypomastigotes; Malaria Box solid sample,0.52 ± 0.04 µM
same,SI (3T3),3T3 host cells; based on solid samples,> 25.77
same,cytotoxicity,3T3 host cells; [5],40%
same,cytotoxicity,"3T3 host cells; read-out: 3T3 % activity highest dose, at 36.6 μM, solid sample",34%
"COc1ccccc1N1CCN(C(CNS(=O)(=O)c2ccc(Cl)cc2)c2cccnc2)CC1 (stereo not drawn) [MMV665914, 4-chloro-N-(2-(4-(2-methoxyphenyl)piperazin-1-yl)-2-(pyridin-3yl)ethyl) benzene sulfonamide]",Selectivity (SI) of T. cruzi amastigotes to HEK293 cells,HEK293 cells,> 45.90
same,SI (3T3),3T3 host cells; based on solid samples,> 42.37
same,cytotoxicity,3T3 host cells; [5],25%
same,% of infections removed at Emax concentration,"T. cruzi amastigotes; 18 μM, 48 h incubation",97%
same,% of parasites removed at Emax concentration,"T. cruzi amastigotes; 18 μM, 72 h incubation",99%
"COc1ccc(C[C@H](N)C(=O)N[C@H]2[C@@H](O)[C@H](n3cnc4c(N(C)C)ncnc43)O[C@@H]2CO)cc1 [Puromycin, puromycin]",IC50,"HEK293 cells; Homo sapiens, HEK293, 48 h",0.28 ± 0.04 µM
same,Selectivity (SI) of T. cruzi amastigotes to HEK293 cells,HEK293 cells,0.12
same,IC50,[1]; [6],2.35 µM
same,IC50,[1]; [7],2.54 ± 0.13 µM
same,SI (3T3),3T3 host cells; based on solid samples,1.48
same,SI (3T3),3T3 host cells; library DMSO stock,0.97
same,SI (3T3),3T3 host cells; solid sample,1.75
same,IC50,"3T3 host cells; Mus musculus, read-out: Host IC50 ± stdev, 3T3, run of library DMSO retest",3040 ± 520 nM
same,IC50,"3T3 host cells; Mus musculus, read-out: Host IC50 ± stdev, 3T3, run of solid sample retest",2760 ± 690 nM
"COc1ccc2sc(N(Cc3cccnc3)C(=O)c3ccc(C#N)cc3)nc2c1 [MMV001239, 4-cyano-N-(5-methoxy-1,3-benzothiazol-2-yl)-N-(pyridin-3-ylmethyl)benzamide]",activity / cytotoxicity against HEK293 cells,HEK293 cells,no cytotoxicity detected
same,Selectivity (SI) of T. cruzi amastigotes to HEK293 cells,HEK293 cells,> 22.37
same,IC50,[1]; [7],0.86 ± 0.006 µM
same,cytotoxicity against 3T3 cells,3T3 host cells,no cytotoxicity detected
same,SI (3T3),3T3 host cells; based on solid samples,> 20.65
same,% of infections removed at Emax concentration,"T. cruzi amastigotes; 18 μM, 48 h incubation",Ninety
same,Emax at 18 µM,T. cruzi amastigotes; 48 h,90%
"COc1c(C)c2c(c(O)c1C/C=C(\C)CCC(=O)[O-])C(=O)OC2.[Na+] [Sodium Mycophenolate, sodium mycophenolate]",SI (3T3),3T3 host cells; library DMSO stock,>19.11
same,cytotoxicity,"3T3 host cells; read-out: Host % activity at highest dose, 3T3, at 17.2 μM, library DMSO stock",30%
"CC[C@@H]([C@H](C)O)n1ncn(-c2ccc(N3CCN(c4ccc(OC[C@@H]5CO[C@@](Cn6cncn6)(c6ccc(F)cc6F)C5)cc4)CC3)cc2)c1=O [posaconazole, reference compound]",reduction of Y strain infection,Y strain infection; 72 h exposure,84%
same,reduction of Y strain infection,Y strain infection; exposure to 80 nM for 48 h,approximately 60%
same,parasites reduced by,[3],93%
same,residual amastigotes at the Emax concentration,"T. cruzi amastigotes; Emax of 50 nM, 48 and 72 h (Figure S5)",presence of a small number of amastigotes could be seen
same,IC50,T. cruzi amastigotes; 48 h,6 ± 0.6 nM
same,IC50,T. cruzi amastigotes; 72 h,4.9 ± 3.6 nM
"Cc1cc(C2CCCCC2)n(O)c(=O)c1 [Ciclopirox Olamine, ciclopirox olamine]",IC50,"HEK293 cells; Homo sapiens, HEK293, 48 h",1.4 ± 1.07 µM
same,Selectivity index (SI) to HEK293 cells,"HEK293 cells; Table 2 footnote a, solid sample",0.36
same,"cytotoxicity at 48 h, 136.5 µM",[2],42%
same,SI (3T3),3T3 host cells; library DMSO stock,>3.54
same,SI (3T3),3T3 host cells; solid sample,> 35.0
same,activity at 19 µM,"3T3 host cells; Mus musculus, read-out: Host % activity at highest dose",53%
same,activity against 3T3 cells,3T3 cells,38%
COc1ccc(C)c2sc(N(Cc3cccnc3)C(=O)c3ccc(C#N)cc3)nc12 [MMV001241],HEK293 % activity at highest dose,"HEK293 cells; at 79.4 μM, solid sample",44% at 79.4 μM
same,Selectivity (SI) of T. cruzi amastigotes to HEK293 cells,HEK293 cells,> 34.22
same,SI (3T3),3T3 host cells; based on solid samples,> 31.59
"Cc1[nH]c2ccccc2c(=O)c1CC=C(Cl)Cl [MMV665994, 3-(3,3-Dichloro-2-propen-1-yl)-2-methyl-4(1H)-quinolinone]",Selectivity (SI) of T. cruzi amastigotes to HEK293 cells,HEK293 cells,> 64.55
same,inhibition at 87 µM,T. cruzi trypomastigotes; [8],52%
same,IC50,[1]; [7],0.66 ± 0.7 µM
same,SI (3T3),3T3 host cells; based on solid samples,> 59.59
same,Emax at 18 µM,T. cruzi amastigotes; 48 h,97%
CCOc1cccc2sc(N(Cc3cccnc3)C(=O)C3CCCCC3)nc12 [MMV001230],Selectivity (SI) of T. cruzi amastigotes to HEK293 cells,HEK293 cells,> 94.52
same,SI (3T3),3T3 host cells; based on solid samples,> 87.26
"CC[C@@]1(O)C(=O)OCc2c1cc1n(c2=O)Cc2cc3ccccc3nc2-1 [Camptothecin, camptothecin]","cytotoxicity at 48 h, 5 µM",[2],38%
same,"cytotoxicity at 48 h, 16.8 µM",[2],44%
same,SI (3T3),3T3 host cells; library DMSO stock,>49.41
same,SI (3T3),3T3 host cells; solid sample,>55.56
"Clc1ccccc1C(c1ccccc1)(c1ccccc1)n1ccnc1 [Clotrimrazole HCl, clotrimazole, reference compound]",residual amastigotes at the Emax concentration,"T. cruzi amastigotes; 48 h incubation, 0.92 µM in Figure S3",amastigotes that appeared to remain
